Reference: ChEMBL document CHEMBL1147748, “Overlapping, nonidentical binding sites of different classes of nonpeptide antagonists for the human gonadotropin-releasing hormone receptor” (J Med Chem, 2006)

Legend:
[1] = target: Gonadotropin-releasing hormone receptor (Homo sapiens, UniProt P30968, M24I); assay: Displacement of [125I]-His5, D-Tyr6]GnRH from mutant GnRHR, GnRHR M24I
Summary of the method: (§1)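 Human GnRH-R (wild type or site-directed point mutant) was transiently expressed in COS-7 cells by electroporation, with cells cultured 36-48 h before membranes were prepared. Membranes (5-20 µg per point) were incubated 2 h at room temperature with 0.3 nM tracer and varying competitor in HEPES pH 7.5, 150 mM NaCl, 0.1% BSA, then filtered and counted.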

[2] = target: Gonadotropin-releasing hormone receptor (Homo sapiens, UniProt P30968, M24T); assay: Displacement of [125I]-His5, D-Tyr6]GnRH from mutant GnRHR, GnRHR M24T; summary of the method: as §1
[3] = target: Gonadotropin-releasing hormone receptor (Homo sapiens, UniProt P30968, F309Q); assay: Displacement of [125I]-His5, D-Tyr6]GnRH from mutant GnRHR, GnRHR F309Q; summary of the method: as §1
[4] = target: Gonadotropin-releasing hormone receptor (Homo sapiens, UniProt P30968, F309L); assay: Displacement of [125I]-His5, D-Tyr6]GnRH from mutant GnRHR, GnRHR F309L; summary of the method: as §1
[5] = target: Gonadotropin-releasing hormone receptor (Homo sapiens, UniProt P30968, E111Q); assay: Displacement of [125I]-His5, D-Tyr6]GnRH from mutant GnRHR, GnRHR E111Q; summary of the method: as §1
Gonadotropin-releasing hormone receptor (Homo sapiens, UniProt P30968, E111Q), sequence (P30968 whole entry E111Q): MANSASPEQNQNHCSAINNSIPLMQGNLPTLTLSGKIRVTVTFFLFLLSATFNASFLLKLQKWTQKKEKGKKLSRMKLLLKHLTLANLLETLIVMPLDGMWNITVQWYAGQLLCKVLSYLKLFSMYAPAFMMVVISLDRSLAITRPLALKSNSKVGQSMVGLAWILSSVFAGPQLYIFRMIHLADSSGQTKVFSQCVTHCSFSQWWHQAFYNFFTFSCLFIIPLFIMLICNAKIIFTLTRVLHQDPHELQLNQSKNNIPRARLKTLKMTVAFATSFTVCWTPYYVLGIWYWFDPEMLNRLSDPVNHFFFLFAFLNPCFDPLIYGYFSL

[6] = target: Gonadotropin-releasing hormone receptor (Homo sapiens, UniProt P30968, D293E); assay: Displacement of [125I]-His5, D-Tyr6]GnRH from mutant GnRHR, GnRHR D293E; summary of the method: as §1
Gonadotropin-releasing hormone receptor (Homo sapiens, UniProt P30968, D293E), sequence (P30968 whole entry D293E): as the sequence (P30968 whole entry E111Q) above, with Q111E, D293E counted along it

[7] = target: Gonadotropin-releasing hormone receptor (Homo sapiens, UniProt P30968, D293N); assay: Displacement of [125I]-His5, D-Tyr6]GnRH from mutant GnRHR, GnRHR D293N; summary of the method: as §1
Gonadotropin-releasing hormone receptor (Homo sapiens, UniProt P30968, D293N), sequence (P30968 whole entry D293N): as the sequence (P30968 whole entry E111Q) above, with Q111E, D293N counted along it

[8] = target: Gonadotropin-releasing hormone receptor (Homo sapiens, UniProt P30968, A50T); assay: Displacement of [125I]-His5, D-Tyr6]GnRH from mutant GnRHR, GnRHR A50T; summary of the method: as §1
Gonadotropin-releasing hormone receptor (Homo sapiens, UniProt P30968, A50T), sequence (P30968 whole entry A50T): as the sequence (P30968 whole entry E111Q) above, with A50T, Q111E counted along it

[9] = target: Gonadotropin-releasing hormone receptor (Homo sapiens, UniProt P30968, E111A); assay: Displacement of [125I]-His5, D-Tyr6]GnRH from mutant GnRHR, GnRHR E111A; summary of the method: as §1
Gonadotropin-releasing hormone receptor (Homo sapiens, UniProt P30968, E111A), sequence (P30968 whole entry E111A): as the sequence (P30968 whole entry E111Q) above, with Q111A counted along it

[10] = target: Gonadotropin-releasing hormone receptor (Homo sapiens, UniProt P30968, H182A); assay: Displacement of [125I]-His5, D-Tyr6]GnRH from mutant GnRHR, GnRHR H182A; summary of the method: as §1
[11] = target: Gonadotropin-releasing hormone receptor (Homo sapiens, UniProt P30968, S203K); assay: Displacement of [125I]-His5, D-Tyr6]GnRH from mutant GnRHR, GnRHR S203K
Gonadotropin-releasing hormone receptor (Homo sapiens, UniProt P30968, S203K), sequence (P30968 whole entry S203K): as the sequence (P30968 whole entry E111Q) above, with Q111E, S203K counted along it

[12] = target: Gonadotropin-releasing hormone receptor (Homo sapiens, UniProt P30968, L112F); assay: Displacement of [125I]-His5, D-Tyr6]GnRH from mutant GnRHR, GnRHR L112F; summary of the method: as §1
[13] = target: Gonadotropin-releasing hormone receptor (Homo sapiens, UniProt P30968, L300V); assay: Displacement of [125I]-His5, D-Tyr6]GnRH from mutant GnRHR, GnRHR L300V; summary of the method: as §1
Gonadotropin-releasing hormone receptor (Homo sapiens, UniProt P30968, L300V), sequence (P30968 whole entry L300V): as the sequence (P30968 whole entry E111Q) above, with Q111E, L300V counted along it

[14] = target: Gonadotropin-releasing hormone receptor (Homo sapiens, UniProt P30968, S124A); assay: Displacement of [125I]-His5, D-Tyr6]GnRH from mutant GnRHR, GnRHR S124A
[15] = target: Gonadotropin-releasing hormone receptor (Homo sapiens, UniProt P30968, K115Q); assay: Displacement of [125I]-His5, D-Tyr6]GnRH from mutant GnRHR, GnRHR K115Q; summary of the method: as §1
[16] = target: Gonadotropin-releasing hormone receptor (Homo sapiens, UniProt P30968, E295Q); assay: Displacement of [125I]-His5, D-Tyr6]GnRH from mutant GnRHR, GnRHR E295Q; summary of the method: as §1
Gonadotropin-releasing hormone receptor (Homo sapiens, UniProt P30968, E295Q), sequence (P30968 whole entry E295Q): as the sequence (P30968 whole entry E111Q) above, with Q111E, E295Q counted along it

[17] = target: Gonadotropin-releasing hormone receptor (Homo sapiens, UniProt P30968, F272L); assay: Displacement of [125I]-His5, D-Tyr6]GnRH from mutant GnRHR, GnRHR F272L; summary of the method: as §1
Gonadotropin-releasing hormone receptor (Homo sapiens, UniProt P30968, F272L), sequence (P30968 whole entry F272L): as the sequence (P30968 whole entry E111Q) above, with Q111E, F272L counted along it

[18] = target: Gonadotropin-releasing hormone receptor (Homo sapiens, UniProt P30968, S118A); assay: Displacement of [125I]-His5, D-Tyr6]GnRH from mutant GnRHR, GnRHR S118A
Gonadotropin-releasing hormone receptor (Homo sapiens, UniProt P30968, S118A), sequence (P30968 whole entry S118A): as the sequence (P30968 whole entry E111Q) above, with Q111E, S118A counted along it

[19] = target: Gonadotropin-releasing hormone receptor (Homo sapiens, UniProt P30968, N305K); assay: Displacement of [125I]-His5, D-Tyr6]GnRH from mutant GnRHR, GnRHR N305K; summary of the method: as §1
[20] = target: Gonadotropin-releasing hormone receptor (Homo sapiens, UniProt P30968, Y290F); assay: Displacement of [125I]-His5, D-Tyr6]GnRH from mutant GnRHR, GnRHR Y290F
[21] = target: Gonadotropin-releasing hormone receptor (Homo sapiens, UniProt P30968, S186D); assay: Displacement of [125I]-His5, D-Tyr6]GnRH from mutant GnRHR, GnRHR S186D
[22] = target: Gonadotropin-releasing hormone receptor (Homo sapiens, UniProt P30968, H182E); assay: Displacement of [125I]-His5, D-Tyr6]GnRH from mutant GnRHR, GnRHR H182E; summary of the method: as §1
[23] = target: Gonadotropin-releasing hormone receptor (Homo sapiens, UniProt P30968, F313L); assay: Displacement of [125I]-His5, D-Tyr6]GnRH from mutant GnRHR, GnRHR F313L; summary of the method: as §1
Gonadotropin-releasing hormone receptor (Homo sapiens, UniProt P30968, F313L), sequence (P30968 whole entry F313L): as the sequence (P30968 whole entry E111Q) above, with Q111E, F313L counted along it

[24] = target: Gonadotropin-releasing hormone receptor (Homo sapiens, UniProt P30968, H306E); assay: Displacement of [125I]-His5, D-Tyr6]GnRH from mutant GnRHR, GnRHR H306E; summary of the method: as §1
Gonadotropin-releasing hormone receptor (Homo sapiens, UniProt P30968, H306E), sequence (P30968 whole entry H306E): as the sequence (P30968 whole entry E111Q) above, with Q111E, H306E counted along it

[25] = target: Gonadotropin-releasing hormone receptor (Homo sapiens, UniProt P30968, Q208D); assay: Displacement of [125I]-His5, D-Tyr6]GnRH from mutant GnRHR, GnRHR Q208D
Gonadotropin-releasing hormone receptor (Homo sapiens, UniProt P30968, Q208D), sequence (P30968 whole entry Q208D): as the sequence (P30968 whole entry E111Q) above, with Q111E, Q208D counted along it

[26] = target: Gonadotropin-releasing hormone receptor (Homo sapiens, UniProt P30968, Q189P); assay: Displacement of [125I]-His5, D-Tyr6]GnRH from mutant GnRHR, GnRHR Q189P
[27] = target: Gonadotropin-releasing hormone receptor (Homo sapiens, UniProt P30968, Q189E); assay: Displacement of [125I]-His5, D-Tyr6]GnRH from mutant GnRHR, GnRHR Q189E; summary of the method: as §1
[28] = target: Gonadotropin-releasing hormone receptor (Homo sapiens, UniProt P30968, S203E); assay: Displacement of [125I]-His5, D-Tyr6]GnRH from mutant GnRHR, GnRHR S203E
[29] = target: Gonadotropin-releasing hormone receptor (Homo sapiens, UniProt P30968, E295A); assay: Displacement of [125I]-His5, D-Tyr6]GnRH from mutant GnRHR, GnRHR E295A; summary of the method: as §1
[30] = target: Gonadotropin-releasing hormone receptor (Homo sapiens, UniProt P30968, Y283F); assay: Displacement of [125I]-His5, D-Tyr6]GnRH from mutant GnRHR, GnRHR Y283F
Gonadotropin-releasing hormone receptor (Homo sapiens, UniProt P30968, Y283F), sequence (P30968 whole entry Y283F): as the sequence (P30968 whole entry E111Q) above, with Q111E, Y283F counted along it

CC(C)C[C@H](NC(=O)[C@@H](Cc1ccc(O)cc1)NC(=O)[C@H](Cc1c[nH]cn1)NC(=O)[C@H](CO)NC(=O)[C@H](Cc1c[nH]c2ccccc12)NC(=O)[C@H](Cc1c[nH]cn1)NC(=O)[C@@H]1CCC(=O)N1)C(=O)N[C@@H](CCCN=C(N)N)C(=O)N1CCC[C@H]1C(=O)NCC(N)=O
IC50 [1]: 2.2 nM
IC50 [2]: 4.9 nM
IC50 [3]: 65.1 nM
IC50 [4]: 37.7 nM
IC50 [5]: 3.3 nM
IC50 [6]: 6.1 nM
IC50 [7]: 4.7 nM
IC50 [8]: 3.6 nM
IC50 [9]: 4.6 nM
IC50 [10]: 6.6 nM
IC50 [11]: 3.1 nM
IC50 [12]: 2.7 nM
IC50 [13]: 6.5 nM
IC50 [14]: 3.9 nM
IC50 [15]: 8.2 nM
IC50 [16]: 2.4 nM
IC50 [17]: 4.4 nM
IC50 [18]: 3.3 nM
IC50 [19]: 12.4 nM
IC50 [20]: 48.8 nM
IC50 [21]: 3.1 nM
IC50 [22]: 3.6 nM
IC50 [23]: 5.6 nM
IC50 [24]: 52.8 nM
IC50 [25]: 10.1 nM
IC50 [26]: 1.9 nM
IC50 [27]: 16.7 nM
IC50 [28]: 2.9 nM
IC50 [29]: 1.9 nM
IC50 [30]: 316 nM

COc1c(C)cc(-c2[nH]c3ccc(C(C)(C)C(=O)N(CC(C)C)CC(C)C)cc3c2[C@H](C)CNCCc2ccccc2)cc1C
IC50 [1]: 23.2 nM
IC50 [2]: 57.1 nM
IC50 [3]: 222 nM
IC50 [4]: 60.1 nM
IC50 [5]: 11.5 nM
IC50 [6]: 27.2 nM
IC50 [7]: 32.6 nM
IC50 [8]: 17.8 nM
IC50 [9]: 5.4 nM
IC50 [10]: 3.7 nM
IC50 [11]: 14.6 nM
IC50 [12]: 29.5 nM
IC50 [13]: 164 nM
IC50 [14]: 21.3 nM
IC50 [15]: 27 nM
IC50 [16]: 15.2 nM
IC50 [17]: 16.9 nM
IC50 [18]: 46.8 nM
IC50 [19]: 3.7 nM
IC50 [20]: 39.6 nM
IC50 [21]: 11.3 nM
IC50 [22]: 7.6 nM
IC50 [23]: 623 nM
IC50 [24]: 48.8 nM
IC50 [25]: 16.2 nM
IC50 [26]: 10.8 nM
IC50 [27]: 15.7 nM
IC50 [28]: 15.1 nM
IC50 [29]: 11.2 nM
IC50 [30]: 108 nM
